The text below walks through data of ChEMBL document CHEMBL1145056, “Structure-activity relationships of novel cyclic alpha-MSH/beta-MSH hybrid analogues that lead to potent and selective ligands for the human MC3R and human MC5R” (J Med Chem, 2003).

Molecules are shown by their SMILES. Positions of bridges follow the written chain, without caps; N, C: chain ends. Non-standard residues stand in square brackets, D forms with d. Residues, ends and D or L forms follow the SMILES beside them. d2Nal = N[C@H](Cc1ccc2ccccc2c1)C(=O)O

Test [1] concerns the target T1, Melanocortin receptor 3 (Homo sapiens, UniProt P41968). Put plainly: Inhibitory activity against human Melanocortin 3 receptor was determined. In outline:
(§1)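 Whole-cell competition binding in HEK293 cells stably transfected with human MCRs (CMVneo vector), 50 000 cells/well seeded 48 h before. Binding buffer: MEM, 25 mM HEPES pH 7.4, 0.2% BSA, 1,10-phenanthroline, leupeptin, bacitracin. Cells were incubated with unlabeled peptide (10^-10 to 10^-4 M) and 0.1386 nM [125I-Tyr2]-[Nle4,D-Phe7]α-MSH for 40 min at 37 °C, then washed, lysed (NaOH/Triton X-100) and gamma-counted.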

For test [2], the target named is T2, Melanocortin receptor 5 (Homo sapiens, UniProt P33032). Put plainly: Inhibitory activity against human melanocortin receptor human Melanocortin 5 receptor was determined. In outline:
as §1

In test [3] the target is T3, Melanocortin receptor 4 (Homo sapiens, UniProt P32245). The test can be described thus: Inhibitory activity against human melanocortin receptor human Melanocortin 4 receptor was determined. A digest of the protocol:
as §1

Test [4] has as its target T3, Melanocortin receptor 4. The test can be described thus: (§2) Effective concentration of peptide at 50% maximal cAMP generation. The class given is functional.
In test [5] the target is T1, Melanocortin receptor 3. Put plainly: Inhibition of human Melanocortin 3 receptor.
Test [6] has as its target T2, Melanocortin receptor 5. The test can be described thus: Inhibition of human melanocortin 5 receptor.
Test [7] has as its target T3, Melanocortin receptor 4. Put plainly: Inhibition of human melanocortin 4 receptor.
In test [8] the target is T2, Melanocortin receptor 5. Described as §2. In kind it is functional. A digest of the protocol:
(§3)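 Receptor-transfected human MCR HEK293 cells were seeded at 50 000 cells/well 48 h before the assay. The reaction was stopped with ice-cold Tris/EDTA, and lysates were boiled 15 min. cAMP was measured by competitive binding kit.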

The target in test [9] is T1, Melanocortin receptor 3. The description is as §2. In kind it is functional. In outline: as §3
Test [10] concerns the target T2, Melanocortin receptor 5. The test can be described thus: (§4) Effective concentration of peptide at 50% maximal cAMP generation (10e-10 to 10e-4 M). In kind it is functional. In outline: (§5)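 Receptor-transfected human MCR HEK293 cells were seeded at 50 000 cells/well 48 h before the assay. Cells were preincubated in EBSS with 0.5 mM IBMX for 1 min at 37 °C, then exposed to peptide (10^-10 to 10^-4 M) for 3 min at 37 °C. The reaction was stopped with ice-cold Tris/EDTA, and lysates were boiled 15 min. cAMP was measured by competitive binding kit.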

In test [11] the target is T3, Melanocortin receptor 4. Described as §4. The class given is functional. In outline:
as §5

T2 sequence (P33032 whole entry): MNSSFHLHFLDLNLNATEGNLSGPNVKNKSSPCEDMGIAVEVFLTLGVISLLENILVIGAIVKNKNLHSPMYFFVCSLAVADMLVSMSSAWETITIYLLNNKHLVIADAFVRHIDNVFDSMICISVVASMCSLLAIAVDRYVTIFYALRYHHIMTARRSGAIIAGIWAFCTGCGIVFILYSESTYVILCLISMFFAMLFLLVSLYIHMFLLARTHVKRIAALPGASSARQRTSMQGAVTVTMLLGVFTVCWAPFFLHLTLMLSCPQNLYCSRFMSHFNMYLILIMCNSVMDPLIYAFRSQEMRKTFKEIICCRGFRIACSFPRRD
T1 sequence (P41968 whole entry): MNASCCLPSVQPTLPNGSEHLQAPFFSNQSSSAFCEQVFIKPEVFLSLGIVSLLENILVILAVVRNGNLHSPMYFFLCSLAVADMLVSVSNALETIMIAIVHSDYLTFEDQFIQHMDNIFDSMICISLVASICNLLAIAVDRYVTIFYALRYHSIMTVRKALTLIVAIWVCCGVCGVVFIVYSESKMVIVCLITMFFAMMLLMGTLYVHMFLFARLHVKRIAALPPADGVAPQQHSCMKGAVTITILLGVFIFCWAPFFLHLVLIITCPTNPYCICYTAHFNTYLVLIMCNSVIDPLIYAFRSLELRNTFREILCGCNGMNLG
T3 sequence (P32245 whole entry): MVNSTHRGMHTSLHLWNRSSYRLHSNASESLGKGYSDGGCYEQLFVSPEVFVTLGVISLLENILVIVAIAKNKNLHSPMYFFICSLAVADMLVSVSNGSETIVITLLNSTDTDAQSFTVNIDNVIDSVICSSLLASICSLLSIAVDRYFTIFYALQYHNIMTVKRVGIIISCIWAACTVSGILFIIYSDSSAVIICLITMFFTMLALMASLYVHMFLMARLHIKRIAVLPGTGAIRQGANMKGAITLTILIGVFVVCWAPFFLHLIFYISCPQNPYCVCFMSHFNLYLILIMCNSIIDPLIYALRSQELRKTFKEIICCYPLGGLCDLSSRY

Consider `CC(=O)N[C@H]1CSSC[C@@H](C(=O)N2CCC[C@H]2C(=O)N2CCC[C@H]2C(=O)N[C@@H](CCCCN)C(=O)N[C@@H](CC(=O)O)C(N)=O)NC(=O)CNC(=O)[C@H](Cc2c[nH]c3ccccc23)NC(=O)[C@H](CCCNC(=N)N)NC(=O)[C@@H](Cc2ccc3ccccc3c2)NC(=O)[C@H](Cc2c[nH]cn2)NC(=O)[C@H](CCC(=O)O)NC1=O` (Ac-CEH[d2Nal]RWGCPPKD-NH2; disulfide 1-8), for which the values for the Ki on Melanocortin receptor 3 [1], at Melanocortin receptor 5 [2] and on Melanocortin receptor 4 [3] were 0.054 µM, 0.694 µM and 0.0031 µM, respectively.

As for `CC(=O)N[C@@H]1C(=O)N[C@@H](CCC(=O)O)C(=O)N[C@@H](Cc2c[nH]cn2)C(=O)N[C@H](Cc2ccccc2)C(=O)N[C@@H](CCCN=C(N)N)C(=O)N[C@@H](Cc2c[nH]c3ccccc23)C(=O)N[C@H](C(=O)N2CCC[C@H]2C(=O)N2CCC[C@H]2C(=O)N[C@@H](CCCCN)C(=O)N[C@@H](CC(=O)O)C(N)=O)CSSC1(C)C`, the half-maximal effective concentration (EC50) (as a rule, the concentration giving half of the maximal effect) at Melanocortin receptor 4 [4] is 0.0063 µM; at Melanocortin receptor 5 [8] it was greater than 10 µM; at Melanocortin receptor 3 [9], 0.0028 µM. Also, the IC50 (in general, the midpoint of a concentration-inhibition curve) at Melanocortin receptor 3 [5] worked out at 0.43 µM; on Melanocortin receptor 5 [6] it was 27 µM; against Melanocortin receptor 4 [7], 1.1 µM.

Take `CC(=O)N[C@@H]1CSSC[C@@H](C(=O)N2CCC[C@H]2C(=O)N2CCC[C@H]2C(=O)N[C@@H](CCCCN)C(=O)N[C@@H](CC(=O)O)C(N)=O)NC(=O)[C@H](Cc2c[nH]c3ccccc23)NC(=O)[C@H](CCCN=C(N)N)NC(=O)[C@@H](Cc2ccc3ccccc3c2)NC(=O)[C@H](Cc2c[nH]cn2)NC(=O)[C@H](CCC(=O)O)NC1=O`: the values for the 50% effective concentration (EC50) at Melanocortin receptor 4 [4], on Melanocortin receptor 3 [9] and on Melanocortin receptor 5 [10] were greater than 10 µM, greater than 10 µM and 0.88 µM, respectively. Also, the half-inhibitory concentration (IC50) against Melanocortin receptor 3 [5] was determined as 0.2 µM; at Melanocortin receptor 5 [6], 26 µM; on Melanocortin receptor 4 [7], 3.7 µM.

As for `CC(=O)N[C@H]1CSSC[C@@H](C(=O)N2CCC[C@H]2C(=O)N2CCC[C@H]2C(=O)N[C@@H](CCCCN)C(=O)N[C@@H](CC(=O)O)C(N)=O)NC(=O)[C@H](Cc2c[nH]c3ccccc23)NC(=O)[C@H](CCCN=C(N)N)NC(=O)[C@@H](Cc2ccc3ccccc3c2)NC(=O)[C@H](Cc2c[nH]cn2)NC(=O)[C@H](CCC(=O)O)NC1=O`, the EC50 on Melanocortin receptor 4 [4] was 0.0061 µM; on Melanocortin receptor 5 [8], 0.19 µM; on Melanocortin receptor 3 [9] it was greater than 10 µM. Also, the half-maximal inhibitory concentration (IC50) on Melanocortin receptor 3 [5] came out at 0.13 µM; against Melanocortin receptor 5 [6], 0.18 µM; at Melanocortin receptor 4 [7], 0.0034 µM.

In the case of `CC(=O)N[C@H]1CSSC[C@@H](C(=O)N2CCC[C@H]2C(=O)N2CCC[C@H]2C(=O)N[C@@H](CCCCN)C(=O)N[C@@H](CC(=O)O)C(N)=O)NC(=O)[C@H](Cc2c[nH]c3ccccc23)NC(=O)[C@H](CCCNC(=N)N)NC(=O)[C@@H](Cc2ccccc2)NC(=O)[C@@H]2CCCN2C(=O)[C@H](CCC(=O)O)NC1=O`, the values for the EC50 on Melanocortin receptor 4 [4], at Melanocortin receptor 3 [9] and on Melanocortin receptor 5 [10] were greater than 10 µM, 0.401 µM and 0.38 µM, respectively. Moreover, the values for the half-inhibitory concentration (IC50) against Melanocortin receptor 3 [5], against Melanocortin receptor 5 [6] and on Melanocortin receptor 4 [7] were greater than 1 µM, 0.2 µM and 3.3 µM, respectively.

Consider `CC(=O)N[C@@H]1CSSC[C@@H](C(=O)N2CCC[C@H]2C(=O)N2CCC[C@H]2C(=O)N[C@@H](CCCCN)C(=O)N[C@@H](CC(=O)O)C(N)=O)NC(=O)[C@H](Cc2c[nH]c3ccccc23)NC(=O)[C@H](CCCNC(=N)N)NC(=O)[C@@H](Cc2ccccc2)NC(=O)[C@H](Cc2c[nH]cn2)NC(=O)[C@H](CCC(=O)O)NC1=O`, for which the EC50 on Melanocortin receptor 4 [4], at Melanocortin receptor 5 [8] and at Melanocortin receptor 3 [9] was greater than 10 µM throughout. Moreover, the IC50 against Melanocortin receptor 3 [5] was determined as 0.62 µM; against Melanocortin receptor 5 [6] it was 0.073 µM; against Melanocortin receptor 4 [7], 37 µM.

In the case of `CC(=O)N[C@H]1CSSC[C@@H](C(=O)N2CCC[C@H]2C(=O)N2CCC[C@H]2C(=O)N[C@@H](CCCCN)C(=O)N[C@@H](CC(=O)O)C(N)=O)NC(=O)[C@H](Cc2c[nH]c3ccccc23)NC(=O)[C@H](CCCNC(=N)N)NC(=O)[C@@H](Cc2ccc3ccccc3c2)NC(=O)[C@@H]2CCCN2C(=O)[C@H](CCC(=O)O)NC1=O`, the IC50 on Melanocortin receptor 3 [5] stood at 0.031 µM; on Melanocortin receptor 5 [6], 97 µM; at Melanocortin receptor 4 [7], 17 µM. In addition, the EC50 on Melanocortin receptor 5 [8], at Melanocortin receptor 3 [9] and on Melanocortin receptor 4 [11] was greater than 10 µM each time.

For the compound `CC(=O)N[C@H]1CC(=O)NCCCC[C@@H](C(=O)N2CCC[C@H]2C(=O)N2CCC[C@H]2C(=O)N[C@@H](CCCCN)C(=O)N[C@@H](CC(=O)O)C(N)=O)NC(=O)[C@H](Cc2c[nH]c3ccccc23)NC(=O)[C@H](CCCNC(=N)N)NC(=O)[C@@H](Cc2ccccc2)NC(=O)[C@H](Cc2c[nH]cn2)NC(=O)[C@H](CCC(=O)O)NC1=O`, the EC50 on Melanocortin receptor 4 [4], on Melanocortin receptor 5 [8] and at Melanocortin receptor 3 [9] was greater than 10 µM each time. Besides, the figures for the IC50 against Melanocortin receptor 3 [5], at Melanocortin receptor 5 [6] and against Melanocortin receptor 4 [7] were greater than 1 µM, greater than 10 µM and greater than 10 µM, respectively.

As for `CC(=O)N[C@H]1CSSC[C@H](C(=O)N2CCC[C@H]2C(=O)N2CCC[C@H]2C(=O)N[C@@H](CCCCN)C(=O)N[C@@H](CC(=O)O)C(N)=O)NC(=O)[C@H](Cc2c[nH]c3ccccc23)NC(=O)[C@H](CCCN=C(N)N)NC(=O)[C@@H](Cc2ccc3ccccc3c2)NC(=O)[C@H](Cc2c[nH]cn2)NC(=O)[C@H](CCC(=O)O)NC1=O`, the 50% effective concentration (EC50) on Melanocortin receptor 4 [4], at Melanocortin receptor 5 [8] and at Melanocortin receptor 3 [9] was greater than 10 µM each time. Further, the IC50 is 2.9 µM at Melanocortin receptor 3 [5], 15 µM against Melanocortin receptor 5 [6] and 40 µM against Melanocortin receptor 4 [7].

On to `CC(=O)N[C@@H]1C(=O)N[C@@H](CCC(=O)O)C(=O)N[C@@H](Cc2c[nH]cn2)C(=O)N[C@H](Cc2ccc3ccccc3c2)C(=O)N[C@@H](CCCN=C(N)N)C(=O)N[C@@H](Cc2c[nH]c3ccccc23)C(=O)N[C@H](C(=O)N2CCC[C@H]2C(=O)N2CCC[C@H]2C(=O)N[C@@H](CCCCN)C(=O)N[C@@H](CC(=O)O)C(N)=O)CSSC1(C)C`, for which the concentration for a half-maximal effect (EC50) on Melanocortin receptor 4 [4], at Melanocortin receptor 5 [8] and at Melanocortin receptor 3 [9] was greater than 10 µM throughout. Moreover, the 50% inhibitory concentration (IC50) against Melanocortin receptor 3 [5] came to 0.003 µM; on Melanocortin receptor 5 [6], 0.094 µM; at Melanocortin receptor 4 [7] it was 0.75 µM.

As for `CC(=O)N[C@H]1CSSC[C@H](C(=O)N2CCC[C@H]2C(=O)N2CCC[C@H]2C(=O)N[C@@H](CCCCN)C(=O)N[C@@H](CC(=O)O)C(N)=O)NC(=O)[C@H](Cc2c[nH]c3ccccc23)NC(=O)[C@H](CCCNC(=N)N)NC(=O)[C@@H](Cc2ccccc2)NC(=O)[C@H](Cc2c[nH]cn2)NC(=O)[C@H](CCC(=O)O)NC1=O`, the EC50 on Melanocortin receptor 4 [4], on Melanocortin receptor 5 [8] and on Melanocortin receptor 3 [9] was greater than 10 µM throughout. The figures for the IC50 against Melanocortin receptor 3 [5], at Melanocortin receptor 5 [6] and at Melanocortin receptor 4 [7] were 5.6 µM, 0.01 µM and greater than 10 µM, respectively.
